Hits are enriched below; roughly 3.7% of the tested compounds scored in any of these assays.
hERG protect: hERG (human) protection from proarrhythmic block; CHO-hERG, FluxOR thallium flux, dofetilide IC70 present; activation (rescue from dofetilide block), less the hit threshold, % at 10 µM; hit rate 0.51% among 310,000;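 active = activation above the mean of controls blocked by dofetilide plus 5 SD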;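 note: thallium influx through hERG after potassium depolarization seen as dye fluorescence rise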
KCNQ1 block: human KCNQ1 channel inhibition. B-score at 10 µM. AID 2642. hit rate 1.3% among 310,000. CHO-K1 KCNQ1, FluxOR thallium flux fluorescence; active compounds read high;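 active = compounds whose thallium flux B-score, printed positive for inhibition, exceeds three library SD while starting fluorescence stays within three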;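 note: channel opened by potassium depolarization with thallium stimulus after 20 min compound exposure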
Kir21 inh: inhibitors of mouse Kir2.1 inward-rectifier potassium channel. P35561. HEK293-Kir2.1, FluxOR thallium flux fluorescence; active compounds read low. B-score at 10 µM. hit rate 0.85% among 310,000. AID 1672;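 active = fluorescence ratio B-score at or below minus 3 SD of library scores, with starting-brightness B-score within 2 SD, cut at about -4.2 in these data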;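 note: channel flux triggered by added potassium and thallium sulfate stimulus; B-score of peak minus minimum fluorescence over baseline after thallium stimulus; more negative B-score means stronger Kir2.1 block with less thallium influx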
Target sequence (P35561 whole entry, looked up): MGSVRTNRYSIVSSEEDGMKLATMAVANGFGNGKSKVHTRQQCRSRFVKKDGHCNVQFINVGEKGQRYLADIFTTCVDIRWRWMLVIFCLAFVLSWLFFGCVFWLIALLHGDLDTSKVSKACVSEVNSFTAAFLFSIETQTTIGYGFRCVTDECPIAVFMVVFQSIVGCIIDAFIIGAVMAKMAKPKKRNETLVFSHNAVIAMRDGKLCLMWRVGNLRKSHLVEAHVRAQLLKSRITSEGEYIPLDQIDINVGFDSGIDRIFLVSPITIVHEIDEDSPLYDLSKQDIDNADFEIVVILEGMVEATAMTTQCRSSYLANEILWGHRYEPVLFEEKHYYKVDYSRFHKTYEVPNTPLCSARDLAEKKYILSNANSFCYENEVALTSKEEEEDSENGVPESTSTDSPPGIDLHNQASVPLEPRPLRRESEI
KCNQ1 act: potentiators or activators of human KCNQ1 potassium channel | hit rate 0.35% among 310,000 | CHO-K1 KCNQ1, thallium flux FluxOR fluorescence; active compounds read high | B-score at 10 µM | AID 2648;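 active = fluorescence ratio B-score, a plate-corrected score, at least three library SD, with initial intensity B-score within 5 SD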
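Test system: CHO-K1 cells stably expressing KCNQ1 / Medium: assay buffer / Also added: depolarizing K+/Tl+ stimulus, K2SO4 and Tl2SO4 each 12.5 mM in 5x stock / Incubation: 90 min dye loading and 20 min compound exposure, both at room temperature / Signal: thallium influx via FluxOR fluorescence, kinetic imaging / Evaluation: B score of baseline-normalized fluorescence ratio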
KCNK3 inh: human KCNK3 channel inhibition, primary screen | O14649 | hit rate 0.84% among 340,000 | B-score at 10 µM | CHO-KCNK3 thallium flux, FluxOR fluorescence; active compounds read low | AID 602410;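 active = B-score under library mean minus 4 SD, starting fluorescence ratio at most library mean plus 5 SD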;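 note: more negative B-score means stronger inhibition of thallium flux through KCNK3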
KCNK9 inh: blocks the human KCNK9 two-pore domain potassium channel; B-score at 10 µM; hit rate 1.2% among 310,000; HEK293 KCNK9, FluxOR thallium flux fluorescence; active compounds read low; AID 488922; Q9NPC2;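 active = ratio B-score over 3 SD below the library mean, with starting fluorescence within 5 SD of its mean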;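 note: negative B-score means less thallium flux so channel inhibition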
* hit, by the source's call; i = inactive; / = no result given.

SMILES	hERG protect	KCNQ1 block	Kir21 inh	KCNQ1 act	KCNK3 inh	KCNK9 inh
COc1cccc(C(=O)Nc2cc(C)c3c(=O)oc4ccccc4c3n2)c1	-7	i	-1.5	i	-10*	-11*
CCN(CC)S(=O)(=O)c1ccc(C(=O)/C=C/c2ccc(-c3ccc([N+](=O)[O-])cc3)o2)cc1	-14	i	-1.1	i	-9.3*	i
COc1ccc(C=O)cc1Cn1ccnc1C	-10	i	-0.29	i	i	i
COCCN(CC(=O)Nc1cccc(C)c1C)C(=O)c1oc2ccccc2c1C	/	/	/	/	i	/
COc1cc(CNC2CCCCCC2)cc(OC)c1O	2	i	-0.28	i	i	i
N#C/C(=N\Nc1ccccc1F)c1nc(-c2ccccc2)cs1	18*	i	-0.02	i	i	i
Cc1ccc(OCCNCc2ccccc2)c(C)c1	-7	i	-4.6*	i	i	i
COc1ccc([N+](=O)[O-])cc1Nc1c2ccccc2nc2ccccc12	-8	8*	-1.6	i	i	i
CCC(=O)Oc1ccc2c(c1)O/C(=C\c1ccco1)C2=O	-16	6*	-0.78	i	i	i
O=c1c(/C=C(\O)c2ccc(F)cc2)nc2ccccc2n1-c1ccccc1	-2	6*	-1.1	i	i	i
Cc1nn(-c2ccccc2)c(C)c1/C=N/NC(=O)c1cc(-c2cccs2)[nH]n1	-8	i	1.1	i	i	i
Cc1cccc(C2C3=C(Nc4[nH]n(-c5ccccc5)c(=O)c42)c2ccccc2C3=O)c1 (configuration not stated)	-23	i	0.13	i	i	-7.5*
C/C(=N\N(c1ccccc1)c1ccccc1)c1ccc(O)cc1	-11	i	-5.1*	i	i	i
COC(=O)c1ccc2c(c1)C(C)(C)C(/C=C/c1ccc(O)cc1)=[N+]2C	-39	i	-11	i	i	i
CN1C2CCC1/C(=C\c1ccc(F)cc1)C(=O)/C2=C/c1ccc(F)cc1	-4	i	0.36	i	i	i
CCNc1ccc2noc3c2c1C(=O)c1ccccc1-3	-30	6*	-2.4	i	i	i
COc1ccc(CC(=O)Nc2ccccc2-c2ccccc2)cc1OC	-12	i	-0.24	i	i	i
O=[N+]([O-])c1ccccc1OCCNCc1ccccc1	7.2*	i	-1.8	i	i	i
COc1ccc(Cn2c(=O)sc3ccccc32)cc1	-8	i	0.23	i	i	i
CC(C)(/C=N/O)/[N+]([O-])=C/c1ccccc1	-8	7*	-1.7	i	i	i
COc1ccc(N2CCN(C(=O)CN(C3CCCCC3)S(C)(=O)=O)CC2)cc1	32*	i	-0.03	i	i	i
Cc1ccc2oc(C(=O)N3CCN(CCO)CC3)c(C)c2c1	8.5*	i	-0.04	9*	i	i
O=c1cc(-c2ccccc2)cc(-c2ccccc2)n1O	18*	i	-0.68	23*	i	i
COC(=O)c1sc(NC(=S)NC(=O)c2ccccc2C)nc1C	25*	i	0.41	42*	i	i
O=C(c1cccc(S(=O)(=O)N2CCc3ccccc32)c1)N1CCc2ccccc2C1	/	/	/	/	-9.4*	/
SMILES	hERG protect	KCNQ1 block	Kir21 inh	KCNQ1 act	KCNK3 inh	KCNK9 inh
CN(Cc1ccccc1)C(=O)C1CCCN(Cc2ccc(Cl)cc2)C1 (configuration not stated)	-4	i	-4.2*	i	i	i
COc1ccccc1N1CCN(C(=O)CN(C2CCCCC2)S(C)(=O)=O)CC1	-11	i	0.23	i	i	i
COc1cc(NC(=O)COc2ccc(Cl)cc2)ccc1NC(=O)C(C)C	2	i	0.33	i	i	i
COc1cccc(COc2ccc3ccc(=O)oc3c2)c1	-7	i	-0.13	i	i	i
CCCCCCc1cc2cc(C(=O)Nc3ccc(OC)cc3)c(=O)oc2cc1O	0	i	0.06	i	i	i
COc1ccc(S(=O)(=O)N2CCc3ccccc32)cc1[N+](=O)[O-]	-7	i	-0.91	i	i	i
C/C(=N\N)c1c(-c2ccccc2)c2cc(C)ccc2[nH]c1=O	-14	i	0.14	i	i	i
COc1ccc(NC(=O)c2cccc(OC(F)F)c2)cc1Cl	-8	i	-0.43	i	i	i
c1ccc2cc(OCCCn3ccnc3)ccc2c1	-9	i	-0.45	i	i	i
CCCCCn1c2c(c(=N)c3ccccc31)CCC2	-25	i	0.29	i	i	i
Oc1ccc(-c2csc(-c3ccccc3)n2)cc1O	-20	i	2.2	i	i	i
CCOC(=O)c1cc(-c2ccccc2)sc1NC(=O)C(C)N1C(=O)c2ccccc2C1=O (configuration not stated)	-3	i	0.72	i	i	-8*
COc1cc(C#N)ccc1OC(=O)C1CCN(C(=O)c2ccc(F)cc2)CC1	-10	i	0.24	i	i	i
COc1ccc(OC)c(CCNC(=O)CSc2ccsc2[N+](=O)[O-])c1	-3	i	-0.04	i	i	i
CC(CCc1ccccc1)NC(=O)C1CCCN(C(=O)c2cc3sccc3n2C)C1 (configuration not stated)	0	i	0.35	i	i	i
CC(C)(C)C(=O)N1CCN(c2ncnc3scc(-c4ccccc4)c23)CC1	-9	i	1.2	i	i	i
CC(C)(C)C(=O)c1no[n+]([O-])c1/C(=N/O)C(C)(C)C	-10	6*	-1.3	i	i	i
O=C(c1c[nH]c2ccccc12)C(Cl)c1ccccc1 (configuration not stated)	0	i	-0.17	i	i	i
CCN(CC)S(=O)(=O)c1ccc(N2CCCCC2)c(NC(=O)/C=C/c2cc(OC)c(OC)c(OC)c2)c1	-9	i	1.9	i	i	-6.9*
Cc1n[nH]c(C)c1CNCc1c(C(=O)N2CCCCCCC2)nc2ccc(Cl)cn12	-7	i	0.92	i	i	i
CCCOc1cccc(-c2cc(C(=O)N/N=C/c3cccnc3)c3ccccc3n2)c1	-30	9*	0.09	i	i	i
CC(C)N(C(=S)NC1CCCCC1)c1ccccc1	-21	i	-2.6	i	/	i
Cc1cc(C)c(C)c(OCCOCCNCc2ccccc2)c1	-6	i	-9.1*	i	i	i
CC(=O)Oc1c(-c2ccc(Br)o2)oc2ccccc2c1=O	40*	i	-0.31	113*	i	i

Assay outcomes deposited in PubChem BioAssay by Johns Hopkins Ion Channel Center.
